Sampled rows, rich in hits. Any-hit rate of the full collection: about 3%.
Wnt bcat act: Wnt/beta-catenin pathway activators, primary screen, cell-based, plate reader, single point; Wnt/beta-catenin reporter cell assay, activator; activation, % at 9.35 µM; 300,000 compounds, 1.2% hits; in the data active = activation above about 30%, passing the limit was not always enough; inconclusive = no clear call, values can overlap the other calls;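 also: 0% = neutral control wells and 100% = positive control wells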
NSD2 HMT inh: NSD2 histone methyltransferase inhibitors, primary screen, biochemical, AlphaScreen, single concentration, set 2. Histone-lysine N-methyltransferase NSD2 (Homo sapiens), O96028. NSD2 peptide methylation, 120 min. inhibition, % at 12.5 µM. 310,000 compounds, 0.54% hits; in the data active = inhibition above about 50%
Xi reactivation: activators of inactive X chromosome reactivation, primary screen, imaging, XiGFP fibroblasts, GFP high-content imaging, set 2 | XiGFP mouse fibroblasts, % GFP-positive cells imaging, 3 d; cells co-treated with 5-aza-dC sensitizer; scaled so ellipticine positive control = 100% | activation, % at 7.58 µM | 360,000 compounds, 0.055% hits | AID 743238, 2013;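 active = mean normalized replicate activation at least 10% and every replicate at or above 10%; inconclusive = only one of the two criteria met; inactive = mean below 10% and not all replicates reach 10%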;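 also: 0% = median of on-plate neutral control wells and 100% = ellipticine 6 µM median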
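assay system = SV40-immortalized XiGFP fibroblast cells, line 68-5-11 | buffer or medium = DMEM plus 5-aza-dC sensitizer | doses = single-point pinned compound dosing | times = 3-day compound exposure, then 15 min fixation at room temperature | benchmarks = positive control ellipticine, 6 µM final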
MITF act: activators of MITF-driven TRPM1 promoter reporter, primary screen, cell-based, SK-MEL-5, luciferase, single point. SK-MEL-5 TRPM1-promoter luciferase, 24 h; % of positive control, neutral wells = 0. 300,000 compounds, 0.75% hits. activation, % at 12.5 µM;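 active = mean activation of at least 80% with every replicate also reaching 80%; inconclusive = mean reaches 80% but some replicate falls short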;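 also: 0% = neutral control wells and 100% = parthenolide positive control wells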
CASP6 VEID inh: human caspase-6 inhibitors, primary screen, biochemical, VEID-R110 fluorescence, single point, set 2; 350,000 compounds, 0.53% hits; inhibition, % at 12.5 µM; P55212; purified caspase-6, Z-VEID-R110 cleavage fluorescence;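 active = mean inhibition across replicates at least about 35%, with every replicate also reaching that limit, limit read from the data; inconclusive = only one of the two criteria met; inactive = neither criterion met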;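 also: 0% = median of neutral control wells and 100% = no fluorescence left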
Target sequence (P55212 24-179 limits assumed): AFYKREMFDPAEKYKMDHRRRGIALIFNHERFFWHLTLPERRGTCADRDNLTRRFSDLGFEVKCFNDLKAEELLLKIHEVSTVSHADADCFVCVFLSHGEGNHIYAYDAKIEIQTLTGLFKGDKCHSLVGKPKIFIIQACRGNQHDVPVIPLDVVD
Target sequence (P55212 194-293 limits assumed): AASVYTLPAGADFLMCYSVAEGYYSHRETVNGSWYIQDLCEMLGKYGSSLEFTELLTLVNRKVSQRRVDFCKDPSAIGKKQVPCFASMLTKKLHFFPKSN
esBAF inh: Bmi1 luciferase reporter increase in mESCs, primary screen, esBAF inhibitor project, mouse ES cells, Bmi1 luciferase knock-in, single point | 24 h; 100% = twice the neutral-well signal | reporter increase, % at 12.5 µM | 350,000 compounds, 2% hits | AID 602393, 2012; in the data active = activation above about 40%; inconclusive = no clear call, values can overlap the other calls;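 also: 0% = median of the plate's neutral control wells and 100% = double that signal; a rise in the Bmi1 reporter signal indicates esBAF inhibition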
Ring1 derepress: Ring1 mRNA increase in mouse ESCs, confirmation, esBAF inhibitor project, cell-based, mouse ESC, RT-qPCR, cherry-pick | 550 tested, under 10 active | mouse ESC E14, Ring1 mRNA RT-qPCR fold change | shares compounds with esBAF inh | fold change at 33 µM;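 active = Ring1 gene expression raised more than 2-fold over untreated cells in both replicates at either tested dose; inconclusive = only one replicate above 2-fold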;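 also: Ring1 transcript normalised to actin housekeeping signal by TaqMan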
Fgf4 repress: Fgf4 mRNA decrease in mouse ESCs, confirmation, esBAF inhibitor project, cell-based, mouse ESC, RT-qPCR, cherry-pick; shares compounds with esBAF inh; mouse ESC E14, Fgf4 mRNA qPCR fold change; hits give low values; Fgf4 expression fold change at 33 µM; 550 compounds, 4% hits; AID 743177, 2013;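 active = Fgf4 expression under 0.8 fold of control in both repeat measurements at one or both tested doses; inconclusive = under 0.8 fold in just a single repeat measurement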;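 also: Fgf4 transcript normalised to actin in duplex TaqMan qPCR; cells exposed to compound for 24 h before lysis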
esBAF Bmi1 qPCR: esBAF inhibition via Bmi1 de-repression, confirmation, cell-based, RT-qPCR, mouse ESC, single point, cherry-pick; 550 tested, under 10 active; shares compounds with esBAF inh; mouse ESE14 ES cells, Bmi1 mRNA qPCR fold; hits give high values; fold change at 33 µM;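 active = Bmi1 expression fold change above 6 at either tested concentration, seen in replicate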;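 also: higher fold means more Bmi1 de-repression and stronger esBAF inhibition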
A549 cytotox: A549 cell cytotoxicity, cytotoxicity control, plate reader, single point, cherry-pick. shares compounds with esBAF inh. cell viability change % (negative = cytotoxic), % at 25 µM, hits read low. 550 tested, under 10 active; call rule not given here
HepG2 cytotox SP: HepG2 cell cytotoxicity, cytotoxicity control, plate reader, single point, cherry-pick | shares compounds with esBAF inh | hits give low values | activity change, negative = inhibition, % at 25 µM | 550 compounds, 4% hits | AID 743189, 2013; in the data active = activity change below about -50%
HEK293 tox SP: HEK293 cell cytotoxicity, cytotoxicity control, plate reader, single point, cherry-pick | AID 743190, 2013 | shares compounds with esBAF inh | activity change, negative = inhibition, % at 25 µM, hits read low | 550 compounds, 3% hits; in the data active = activity change below about -38%, passing the limit was not always enough
Numbers without * were called inactive; ? = inconclusive; nt = no result given.

SMILES | Wnt bcat act | NSD2 HMT inh | Xi reactivation | MITF act | CASP6 VEID inh | esBAF inh | Ring1 derepress | Fgf4 repress | esBAF Bmi1 qPCR | A549 cytotox | HepG2 cytotox SP | HEK293 tox SP
CCC(=O)c1ccc(N2CCCC2)c(F)c1 | nt | -1 | nt | nt | nt | 57* | 1.1 | 0.91 | 1.4 | -4 | -21 | -11
O=C(Nc1ccc2c(c1)OCO2)c1cnc(Cl)c(Cl)c1 | -1 | -1 | 0 | 53 | -1 | 54* | 0.97 | 1.1 | 1 | 5 | -9 | -2
COc1ccccc1OCC(=O)Nc1ccc(Cl)cc1 | 19 | -2 | nt | 52 | nt | 18 | nt | nt | nt | nt | nt | nt
CCN(c1ccc(NC(=O)COC(=O)c2ccc([N+](=O)[O-])o2)cc1)C(C)C | 2 | -4 | 0 | -12 | 9 | 11 | nt | nt | nt | nt | nt | nt
O=[N+]([O-])c1ccc(O)c2cccnc12 | -8 | -1 | 0 | -2 | 4 | 7 | nt | nt | nt | nt | nt | nt
Fc1ccc(Nc2nnc(-c3ccncc3)s2)cc1Cl | 1 | -3 | 0 | nt | -5 | 67* | 1.2 | 0.88 | 1.6 | -6 | -25 | -2
O=C(Nc1nnc(Cc2ccc([N+](=O)[O-])cc2)s1)c1ccc2c(c1)OCO2 | 2 | 0 | 0 | 17 | 3 | nt | nt | nt | nt | nt | nt | nt
C[C@@H]1CCCCO[C@@H](CN(C)C(=O)c2ccccc2)[C@@H](C)CN([C@@H](C)CO)C(=O)c2cc(NC(=O)Nc3ccc4c(c3)OCO4)ccc2O1 | nt | nt | 0 | nt | nt | nt | nt | nt | nt | nt | nt | nt
Brc1ccccc1-c1nnc(-c2cccnc2)o1 | 24 | 0 | nt | nt | nt | 66* | 1 | 1 | 1.7 | -5 | -29 | -3
CC(=O)c1ccc(NC(=O)CSc2nccn2C)cc1 | 11 | 40 | 0 | nt | -1 | nt | nt | nt | nt | nt | nt | nt
COc1ccc([Si](C)(C)[C@H]2[C@H](CC(=O)N(CCO)Cc3ccccc3)O[C@@]3(C(=O)N(C)c4ccccc43)[C@@H]2C)cc1 | nt | nt | nt | nt | 1 | nt | nt | nt | nt | nt | nt | nt
COc1ccc(NC(=O)Nc2nccs2)cc1 | nt | -3 | nt | 33 | nt | 32 | nt | nt | nt | nt | nt | nt
CCC(=O)c1ccc(N2CCCCCC2)c(F)c1 | nt | 0 | nt | 54 | nt | 74* | 1.1 | 1.1 | 1.3 | -17 | 20 | -15
O=C(Nc1ccc(SC(F)F)cc1)C12CCC(CC1)C2 | 12 | 2 | 0 | 42 | 0 | 56* | 1.2 | ? | 1.7 | -5 | 26 | 1
COc1ccc(-c2cn3c(C)c(C(=O)NC(C)(C)C)sc3n2)cc1 | 27 | nt | 0 | nt | 1 | 72* | 0.82 | 0.9 | 1.9 | 3 | -12 | -8
O=[N+]([O-])c1ccc(/C=N/NC(=S)Nc2ccccc2F)o1 | nt | 14 | 0 | -18 | nt | 24 | nt | nt | nt | nt | nt | nt
CCCS(=O)(=O)N1CCC(C(=O)NC2CCC(C)CC2)CC1 (configuration not stated) | nt | 3 | nt | 74 | nt | 56* | 1.1 | 0.89 | 1.3 | -8 | -22 | -7
CCn1c(COc2ccc(OC)cc2)nc2ccccc21 | 43* | 0 | nt | 59 | nt | 61* | 1 | 0.96 | 1.4 | -13 | 15 | -9
COc1cccc(NC(=S)NC(=O)Cc2ccccc2)c1 | 9 | -3 | 0 | nt | 0 | nt | nt | nt | nt | nt | nt | nt
COc1ccc(CNC(=O)Nc2cccc(C)c2)cc1 | 35* | 0 | nt | 75 | nt | 67* | 1.2 | 1.1 | 1.4 | 0 | 2 | 3
O=C1c2ccccc2CN1c1ccccc1 | 16 | -1 | 0 | nt | -1 | 55* | 1.3 | 1 | 1.6 | -14 | -32 | -23
Cn1cc(S(=O)(=O)Nc2ccc(Oc3ccccc3)cc2)c(=O)n(C)c1=O | 1 | -1 | 0 | -3 | -1 | -1 | nt | nt | nt | nt | nt | nt
O=C(CN1C(=O)c2ccccc2S1(=O)=O)c1ccc2c(c1)OCCO2 | -16 | 0 | 0 | nt | -3 | nt | nt | nt | nt | nt | nt | nt
CC(=O)N(C)C[C@H]1Oc2ncc(C#Cc3ccc(F)cc3)cc2C(=O)N([C@H](C)CO)C[C@H]1C | nt | nt | -1 | nt | -1 | 7 | nt | nt | nt | nt | nt | nt
COc1cccc(C(=O)c2cc3cc(Cl)ccc3[nH]2)c1 | 14 | -2 | 0 | 23 | 0 | 78* | 1 | ? | 2.5 | -6 | -34 | 5
SMILES | Wnt bcat act | NSD2 HMT inh | Xi reactivation | MITF act | CASP6 VEID inh | esBAF inh | Ring1 derepress | Fgf4 repress | esBAF Bmi1 qPCR | A549 cytotox | HepG2 cytotox SP | HEK293 tox SP
COc1cc(/C=C/c2nc3ccccc3c(=O)[nH]2)ccc1OC(F)F | 35* | 37 | 0 | ? | 0 | 56* | 1.2 | 1 | 1.5 | -8 | -24 | -1
O=C(Nc1ccc(C(O)(C(F)(F)F)C(F)(F)F)cc1)c1ccccc1C(F)(F)F | nt | -3 | nt | nt | nt | nt | nt | nt | nt | nt | nt | nt
O=C(Cc1cccnc1)N1CC(=O)N2[C@H](CO)[C@@H](c3ccc(-c4cccc(F)c4)cc3)[C@H]2C1 | nt | nt | 1 | nt | nt | nt | nt | nt | nt | nt | nt | nt
O=C(N/N=C/c1ccc(Cl)cc1)Nc1ccccc1 | 15 | -4 | nt | 95* | nt | 59* | 1.4 | 0.84 | 1.7 | -7 | -1 | -12
CO[C@@H](C(=O)N(C)C[C@@H]1OCc2ccccc2-c2c(n(C)c3ccccc23)C(=O)N([C@@H](C)CO)C[C@H]1C)c1ccccc1 | nt | nt | 0 | nt | nt | nt | nt | nt | nt | nt | nt | nt
COCCNC(=O)c1cc2cc3ccc(OC)cc3nc2o1 | 24 | -1 | 0 | 52 | 1 | 30 | nt | nt | nt | nt | nt | nt
CC1CCN(c2nc3ccc(C(=O)O)cc3s2)CC1 | nt | 0 | nt | -90 | nt | -71 | nt | nt | nt | nt | nt | nt
COc1ccc2c3c(n(C)c2c1)[C@H](CO)N(C(=O)c1ccncc1)CC31CCN(C)CC1 | nt | nt | 0 | nt | nt | nt | nt | nt | nt | nt | nt | nt
COc1ccccc1C=Cc1ccnc2ccccc12 | -3 | -4 | 0 | -2 | -3 | 82* | 1.1 | 0.49* | 11* | -8 | 34 | -37

Screening data as filed in PubChem BioAssay.
